Measured values collected from several papers.
Target: Dual specificity protein kinase CLK2 (CLK2, Homo sapiens, UniProt P49760)

SMILES | effect on | mode | method | concentration | quantity | result
Cn1cc(-c2cc(F)cc(N3CCn4c(cc5c4CCCC5)C3=O)c2CO)cc(Nc2ccc(N3CCN(C4COC4)CC3)cn2)c1=O | enzyme activity | inhibitor |  | 0.1 µM | inhibition | 7%
CC(C)(C)c1cc(C=C(C#N)C#N)cc(Br)c1O | enzyme activity | inhibitor |  | 0.5 µM | remaining activity | 104%
N#CC1(c2ccccn2)CCN(Cc2cc(C(=O)O)c(=O)n3ccccc23)CC1 | cell-free assay |  | competition with immobilised ligand | 1 µM | remaining binding | 100%
O=c1[nH]c2ccccc2n1C1CCN(Cc2ccc(-c3[nH]c4cc5ncnc5cc4nc3-c3ccccc3)cc2)CC1 | cell-free assay |  |  | 0.5 µM | remaining signal | 114%
C#Cc1n[nH]c2c(-c3cn([C@@H](C)c4ccccn4)c(=O)[nH]c3=O)cc(F)cc12 | enzyme activity | inhibitor |  | 0.1 µM | inhibition | 7.4%
Cn1cc(-c2cccc(N3CCc4c(sc5c4CC(C)(C)C5)C3=O)c2CO)cc(Nc2ccncn2)c1=O | enzyme activity | inhibitor |  | 1 µM | inhibition | 4%
Cc1nn(C)cc1-c1nc2c(N3CCN(Cc4ccc(Cl)cc4)CC3)c(Cl)cnc2[nH]1 | binding |  | competition with immobilised ligand | 1 µM | remaining binding | 77%
Nc1ncc(-c2nc(N3CCOCC3)nc(N3CCOCC3)n2)c(C(F)F)n1 | binding |  | competition with immobilised ligand | 10 µM | remaining binding | 41%
Cn1cncc1[C@@](O)(COc1ccc(C#N)cc1-c1ccc(OC(F)(F)F)cc1)c1ccc(C#N)cc1 | cell-free assay |  | competition with immobilised ligand | 1 µM | remaining binding | 90%
COc1cc(Nc2ncc(F)c(Nc3ccc4c(n3)NC(=O)C(C)(C)O4)n2)cc(OC)c1OC | binding |  | competition with immobilised ligand | 10 µM | inhibition | 84%
COc1ncccc1-c1cnn2ccc(N3CCN(C(=O)OC(C)C)CC3)nc12 | binding |  | competition with immobilised ligand | 1 µM | remaining binding | 100%
